How the values were obtained:
Type in all cases: functional, cell-based
XF498 [1] = assay: Concentration required for inhibiting proliferation of human brain tumor cell line XF 498 after 72 hr of incubation was determined; settings: XF498, 72 h
How it was run: (§1)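 SRB assay. Cells were passaged with trypsin-EDTA, seeded at 1–2 · 10^4 cells/well and grown for 24 h. Compounds dissolved in culture medium were added in triplicate and incubated 48 h at 37 C, 5% CO2. Cells were fixed with 10% cold TCA, stained with 0.4% SRB in 1% acetic acid, and the dye was solubilized in 10 mM Tris base (pH 10.5). Absorbance was read at 520 nm. IC50 is the concentration giving 50% inhibition.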

HCT-15 = assay: Concentration required for inhibiting proliferation of human colon tumor cell line HCT-15 after 72 hr of incubation was determined; settings: HCT-15, 72 h; how it was run: as §1
SK-MEL-2 [2] = assay: Concentration required for inhibiting proliferation of human melanoma tumor cell line SK-MEL-2 after 72 hr of incubation was determined; settings: SK-MEL-2, 72 h; how it was run: as §1
A549 = assay: Concentration required for inhibiting proliferation of human lung tumor cell line A549 after 72 hr of incubation was determined; settings: A549, 72 h; how it was run: as §1
SK-OV-3 = assay: Concentration required for inhibiting proliferation of human ovarian tumor cell line SK-OV-3 after 72 hr of incubation was determined; settings: SK-OV-3, 72 h; how it was run: as §1
XF498 [3] = assay: Concentration required for inhibiting proliferation of human brain tumor cell line XF 498 by 50% after 72 hr of incubation was determined; settings: XF498, 72 h; how it was run: as §1
SK-MEL-2 [4] = assay: Concentration required for inhibiting proliferation of human melanoma tumor cell line SK-MEL-2 by 50% after 72 hr of incubation was determined; settings: SK-MEL-2, 72 h; how it was run: as §1

Row | IC50 (HCT-15) | IC50 (SK-MEL-2 [2]) | IC50 (A549) | IC50 (SK-OV-3) | SMILES | IC50 (XF498 [1]) | IC50 (XF498 [3]) | IC50 (SK-MEL-2 [4])
1 | 6.71 µM | 8.51 µM | 8.13 µM | 5.74 µM | CCC1(c2ccccc2)CC(=O)C(C(CC(=O)c2ccc(-c3ccc(Br)cc3)cc2)c2ccccc2)=C(O)O1 (stereo not given) | 6.59 µM |  | 
2 | > 10 µM | > 10 µM | > 10 µM | > 10 µM | CCCC1(CCc2ccccc2)CC(=O)C(C2CC(c3ccc(-c4ccc(Br)cc4)cc3)Cc3ccccc32)=C(O)O1 (stereo not given) | > 10 µM |  | 
3 | > 10 µM | > 10 µM | > 10 µM | > 10 µM | CCC1(c2ccccc2)CC(=O)C(C2CC(c3ccc(-c4ccc(Br)cc4)cc3)Cc3ccccc32)=C(O)O1 (stereo not given) | > 10 µM |  | 
4 | > 10 µM | > 10 µM | > 10 µM | > 10 µM | CCC1(c2ccccc2)CC(=O)C(C2CC(c3ccc(OCc4ccc(C(F)(F)F)cc4)cc3)Cc3ccccc32)=C(O)O1 (stereo not given) | > 10 µM |  | 
5 | > 10 µM | > 10 µM | > 10 µM | > 10 µM | CCCC1(c2ccccc2)CC(=O)C(C(CC(=O)c2ccc(-c3ccc(Br)cc3)cc2)c2ccccc2)=C(O)O1 (stereo not given) | > 10 µM |  | 
6 | > 10 µM | > 10 µM | > 10 µM | > 10 µM | COc1ccc(C2Cc3ccccc3C(C3=C(O)OC(C)(c4ccccc4)CC3=O)C2)cc1 (stereo not given) | > 10 µM |  | 
7 | 1.31 µM | 2.05 µM | 1.83 µM | 1.8 µM | CC1(c2ccccc2)CC(=O)C(C2CC(c3ccc(-c4ccc(Br)cc4)cc3)Cc3ccccc32)=C(O)O1 (stereo not given) | 1.36 µM |  | 
8 | 8.59 µM | 8.54 µM | 9.18 µM | 5.69 µM | CC1(c2ccccc2)CC(=O)C(C(CC(=O)c2ccc(-c3ccc(Br)cc3)cc2)c2ccccc2)=C(O)O1 (stereo not given) | 6.73 µM |  | 
9 | > 10 µM | > 10 µM | > 10 µM | > 10 µM | CCC1(c2ccccc2)CC(=O)C(C2CC(c3ccc(OC)cc3)Cc3ccccc32)=C(O)O1 (stereo not given) | > 10 µM |  | 

Row | SMILES | IC50 (HCT-15) | IC50 (SK-MEL-2 [2]) | IC50 (A549) | IC50 (SK-OV-3) | IC50 (XF498 [1]) | IC50 (XF498 [3]) | IC50 (SK-MEL-2 [4])
10 | COc1cc([C@@H]2c3cc4c(cc3[C@@H](O[C@@H]3O[C@@H]5CO[C@@H](C)O[C@H]5[C@H](O)[C@H]3O)[C@H]3COC(=O)[C@H]23)OCO4)cc(OC)c1O [ETOPOSIDE] | 1.45 µM |  | 1.06 µM | 3.46 µM |  | 3.14 µM | 4.13 µM

Reference: ChEMBL document CHEMBL1138019, “Synthesis and antitumor activity of 4-hydroxycoumarin derivatives” (Bioorg Med Chem Lett, 2004)
